Data on three compounds can be found in ChEMBL document CHEMBL4373675, “Derivatisation of parthenolide to address chemoresistant chronic lymphocytic leukaemia” (Medchemcomm, 2019).

Calls of active or inactive are those of the source. The calls are words filed in the database; no cut-off is given here.

As usually defined, the AUC(0-inf) is the area under the concentration-time curve extrapolated to infinity. Lower therefore signals less exposure. Broadly, the bioavailability is the share of a dose that reaches the circulation, judged against a reference dose that is usually intravenous. By half-life is commonly meant the time in which the quantity being followed falls by half. In general, Tmax refers to the time from dosing to the highest level. As usually defined, the Papp A→B is how fast a substance crosses the layer from the apical side. The low end stands for poor permeation, the high end for ready permeation. What is called Papp B→A is how fast a substance crosses the layer from the basolateral side.

The nature of data set [1]: AUC in mouse at 10 mg/kg, po. The data set is classed as ADME, organism-based. The note with it: in vivo.
Data set [2] can be described thus: Intrinsic clearance in mouse hepatocytes assessed as per million cells. It counts as ADME, cell-based, Hepatocyte. The note with it: read-out: CLH. Summed up:
(§1)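 Metabolic stability was measured in mouse hepatocytes. Intrinsic clearance is given in µL min⁻¹ per million cells, alongside half-life in min.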

Data set [3] in a line: AUC (0 to infinity) in mouse at 1 mg/kg, iv. It counts as ADME, organism-based. The note with it: in vivo. Further details: dose 1 mg/kg, route intravenous, time infinity.
In the next data set the test system is MEC1. Description: Antiproliferative activity against human MEC1 cells assessed as cell death in presence of ROS scavenger N-acetyl-L-cysteine by alamar blue assay. It counts as functional, cell-based. In a few lines: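 MEC1 CLL cells (ATCC; carry mutated p53) were pretreated with N-acetylcysteine and then exposed to compound across a concentration series. Viability was read by alamarBlue, and EC50 was taken from concentration-activity plots.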

Data set [4] is described as follows: Oral bioavailability in mouse at 10 mg/kg. The data set is classed as ADME, organism-based. Conditions: in vivo.
Data set [5] in a line: Half life in mouse hepatocytes. The data set is classed as ADME, cell-based, Hepatocyte. In a few lines: as §1
Data set [6] in a line: Tmax in mouse at 10 mg/kg, po. The data set is classed as ADME, organism-based. Conditions: in vivo.
The nature of data set [7]: Half life in aqueous solution at pH 7.4. It counts as physicochemical.
Data set [8] in a line: Volume of distribution at steady state in mouse at 1 mg/kg, iv. It counts as ADME, organism-based. Conditions: in vivo, read-out: Vdss.
The nature of data set [9]: Permeability across apical to basolateral side in human Caco2 cells. Conditions: Caco-2. The data set is classed as ADME, cell-based. In a few lines: (§2)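 Permeability was measured in a Caco-2 monolayer at pH 7.4 in both the apical-to-basolateral and basolateral-to-apical directions. Results are given as mean apparent permeability (Papp, 10⁻⁶ cm s⁻¹), and efflux ratio was derived from the two directions.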
Background: Caco-2 cells form a polarised layer with tight junctions and transporters.

Data set [10] is described as follows: Permeability across basolateral to apical side in human Caco2 cells. The note with it: Caco-2. The data set is classed as ADME, cell-based. Summed up:
as §2

As for `C/C1=C\CC[C@@]2(C)O[C@@H]2[C@H]2OC(=O)[C@@H](CN3CCC(c4cc(O)nc(C)n4)CC3)[C@@H]2CC1`, the AUC(0-inf) in [1] turned out to be 1700 ng·h/mL; in data set [3], 289 ng·h/mL. In data set [2], the hepatocyte CLint was found to be 22 µL/min/1e6 cells. Moreover, in the data set on MEC1, the result was inactive.

For `C/C1=C/CC[C@@]2(C)O[C@@H]2[C@H]2OC(=O)[C@@H](CN3CCCC3)[C@@H]2CC1`, the AUC(0-inf) came to 711 ng·h/mL in [1] and 80.5 ng·h/mL in data set [3]. The hepatocyte CLint in [2] came to 22 µL/min/1e6 cells. Moreover, the bioavailability in data set [4] was found to be 95.8%. Besides, the values for the half-life in data set [5] and in data set [7] were 1.08 h and above 2 h, respectively. Besides, the Tmax in data set [6] was 0.5 h. In data set [8], the Vd is 11.6 L/kg. Further, the Papp A→B in data set [9] stood at 15.9 ×10⁻⁶ cm/s. Also, in [10], the Papp B→A amounted to 16.2 ×10⁻⁶ cm/s.

As to `C/C1=C\CC[C@@]2(C)O[C@@H]2[C@H]2OC(=O)[C@@H](CN[C@@H](Cc3ccccc3)C(=O)O)[C@@H]2CC1`, the hepatocyte CLint in data set [2] turned out to be 16 µL/min/1e6 cells.
